Assay results: ChEMBL document CHEMBL1137710, “Synthesis and in vitro antitumor activity of new quinoxaline derivatives” (2009)

What was measured:
Format in all cases: functional
[1] = system: LOX IMVI; experiment: Growth inhibition of human LOXIMVI cells after 48 hrs by sulforhodamine B assay
Procedure, shortened: (§1)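 NCI 60-human-tumor-cell-line panel, with compounds tested over a 5-log dose range. Values are taken from dose-response curves as log10 molar concentrations: GI50 is 50% net growth inhibition, TGI is total growth inhibition, and LC50 is 50% net cell death.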

[2] = system: PC-3; experiment: Growth inhibition of human PC3 cells after 48 hrs by sulforhodamine B assay; details: PC-3, 48 h; procedure, shortened: as §1
[3] = system: RXF 393; experiment: Growth inhibition of human RXF393 cells after 48 hrs by sulforhodamine B assay; details: RXF 393, 48 h; procedure, shortened: as §1
[4] = system: ACHN; experiment: Growth inhibition of human ACHN cells after 48 hrs by sulforhodamine B assay
[5] = system: SK-MEL-2; experiment: Growth inhibition of human SK-MEL-2 cells after 48 hrs by sulforhodamine B assay; details: SK-MEL-2, 48 h; procedure, shortened: as §1
[6] = system: SF-268; experiment: Anticancer activity against human SF268 cells assessed as cell growth at 100 uM after 48 hrs by sulforhodamine B assay; details: SF-268, 48 h, read-out: Activity
[7] = system: SF-539; experiment: Growth inhibition of human SF539 cells after 48 hrs by sulforhodamine B assay; details: SF-539, 48 h; procedure, shortened: as §1
[8] = system: SK-MEL-28; experiment: Growth inhibition of human SK-MEL-28 cells after 48 hrs by sulforhodamine B assay; details: SK-MEL-28, 48 h; procedure, shortened: as §1
[9] = system: BT-549; experiment: Growth inhibition of human BT549 cells after 48 hrs by sulforhodamine B assay; details: BT-549, 48 h; procedure, shortened: as §1
[10] = system: SNB-75; experiment: Growth inhibition of human SNB75 cells after 48 hrs by sulforhodamine B assay; details: SNB-75, 48 h
Procedure, shortened: (§2)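 Run in the NCI 60-human-tumour-cell-line panel, tested over a 5-log dose range. Dose–response curves gave three values per cell line, each as a log10 molar concentration: GI50 (50% inhibition of net cell growth), TGI (total inhibition of net growth) and LC50 (50% net cell death). The mean graph midpoint is the arithmetic mean over all lines, with insensitive lines entered at the highest concentration tested.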

[11] = system: KM12; experiment: Growth inhibition of human KM12 cells after 48 hrs by sulforhodamine B assay; details: KM12, 48 h; procedure, shortened: as §1
[12] = system: NCI-H460; experiment: Growth inhibition of human NCI-H460 cells after 48 hrs by sulforhodamine B assay; details: NCI-H460, 48 h; procedure, shortened: as §1
[13] = system: MCF7; experiment: Growth inhibition of human MCF7 cells after 48 hrs by sulforhodamine B assay; details: MCF7, 48 h; procedure, shortened: as §1
[14] = system: NCI-H460; experiment: Anticancer activity against human NCI-H460 cells assessed as cell growth at 100 uM after 48 hrs by sulforhodamine B assay; details: NCI-H460, 48 h, read-out: Activity
[15] = system: SF-268; experiment: Growth inhibition of human SF268 cells after 48 hrs by sulforhodamine B assay; details: SF-268, 48 h; procedure, shortened: as §1
[16] = Growth inhibition of human Hs 578T cells after 48 hrs by sulforhodamine B assay; procedure, shortened: as §1
[17] = system: MCF7; experiment: Anticancer activity against human MCF7 cells assessed as cell growth at 100 uM after 48 hrs by sulforhodamine B assay; details: MCF7, 48 h, read-out: Activity
[18] = system: SR; experiment: Growth inhibition of human SR cells after 48 hrs by sulforhodamine B assay; procedure, shortened: as §2
[19] = system: HCT-15; experiment: Growth inhibition of human HCT15 cells after 48 hrs by sulforhodamine B assay; details: HCT-15, 48 h; procedure, shortened: as §1
[20] = system: SK-MEL-5; experiment: Growth inhibition of human SK-MEL-5 cells after 48 hrs by sulforhodamine B assay; details: SK-MEL-5, 48 h; procedure, shortened: as §1
[21] = system: NCI-H226; experiment: Growth inhibition of human NCI-H226 cells after 48 hrs by sulforhodamine B assay; details: NCI-H226, 48 h; procedure, shortened: as §1
[22] = system: UACC-62; experiment: Growth inhibition of human UACC62 cells after 48 hrs by sulforhodamine B assay; details: UACC-62, 48 h; procedure, shortened: as §2
[23] = system: HOP-92; experiment: Growth inhibition of human HOP92 cells after 48 hrs by sulforhodamine B assay; details: HOP-92, 48 h; procedure, shortened: as §1
[24] = system: EKVX; experiment: Growth inhibition of human EKVX cells after 48 hrs by sulforhodamine B assay; procedure, shortened: as §1
[25] = system: IGROV-1; experiment: Growth inhibition of human IGROV1 cells after 48 hrs by sulforhodamine B assay; details: IGROV-1, 48 h; procedure, shortened: as §1
[26] = system: DU-145; experiment: Growth inhibition of human DU145 cells after 48 hrs by sulforhodamine B assay; details: DU-145, 48 h; procedure, shortened: as §1
[27] = system: MOLT-4; experiment: Growth inhibition of human MOLT4 cells after 48 hrs by sulforhodamine B assay; details: MOLT-4, 48 h; procedure, shortened: as §1
[28] = read-out: pLC50 (the source's name) (converted)

## Nc1cc(N)c2nc(-c3ccccc3)c(Oc3ccc(F)cc3)nc2c1
[1]
  GI50: 43.7 µM
  LC50: > 100 µM
[1]; read-out: pTGI (converted)
  TGI: > 100 µM
[2]
  GI50: 8.32 µM
[2]; [28]
  CC50: 83.2 µM
[2]; read-out: pTGI (converted)
  TGI: 27.5 µM
[3]
  GI50: 19.1 µM
[3]; [28]
  CC50: > 100 µM
[3]; read-out: pTGI (converted)
  TGI: > 100 µM
[4]
  GI50: 13.8 µM
[4]; [28]
  CC50: 81.3 µM
[4]; read-out: pTGI (converted)
  TGI: 33.1 µM
[5]
  GI50: 42.7 µM
[5]; [28]
  CC50: > 100 µM
[5]; read-out: pTGI (converted)
  TGI: > 100 µM
[6]
  growth at 100 µM: 6%
[7]
  GI50: 18.2 µM
  LC50: 70.8 µM
[7]; read-out: pTGI (converted)
  TGI: 35.5 µM
[8]
  GI50: 19.5 µM
[8]; [28]
  CC50: > 100 µM
[8]; read-out: pTGI (converted)
  TGI: 46.8 µM
[9]
  GI50: 15.1 µM
[9]; [28]
  CC50: 81.3 µM
[9]; read-out: pTGI (converted)
  TGI: 34.7 µM
[10]
  GI50: 23.4 µM
  LC50: > 100 µM
[10]; read-out: pTGI (converted)
  TGI: 49 µM
[11]
  GI50: 14.5 µM
  LC50 (50% net cell kill): > 100 µM
[11]; read-out: pTGI (converted)
  TGI: 40.7 µM
[12]
  GI50: 39.8 µM
  LC50 (50% net cell kill): > 100 µM
[12]; read-out: pTGI (converted)
  TGI: > 100 µM
[13]
  GI50: 20.4 µM
[13]; [28]
  CC50: > 100 µM
[13]; read-out: pTGI (converted)
  TGI: > 100 µM
[14]
  growth at 100 µM: 0%
[15]
  GI50: 13.8 µM
  LC50: > 100 µM
[15]; read-out: pTGI (converted)
  TGI: 47.9 µM
[16]
  GI50: 20 µM
[16]; [28]
  CC50: > 100 µM
[16]; read-out: pTGI (converted)
  TGI: 53.7 µM
[17]
  growth at 100 µM: 2%
[18]
  GI50: 8.13 µM
  LC50 (concentration giving 50% net cell death): > 100 µM
[18]; read-out: pTGI (converted)
  TGI: > 100 µM
[19]
  GI50: 36.3 µM
  LC50: > 100 µM
[19]; read-out: pTGI (converted)
  TGI: > 100 µM
[20]
  GI50: 12.3 µM
[20]; [28]
  CC50: 83.2 µM
[20]; read-out: pTGI (converted)
  TGI: 31.6 µM
[21]
  GI50: 20.4 µM
  LC50: > 100 µM
[21]; read-out: pTGI (converted)
  TGI: 49 µM
[22]
  GI50: 15.8 µM
[22]; [28]
  CC50: 69.2 µM
[22]; read-out: pTGI (converted)
  TGI: 33.1 µM
[23]
  GI50: 12.3 µM
  LC50 (50% net cell death): 72.4 µM
[23]; read-out: pTGI (converted)
  TGI: 29.5 µM
[24]
  GI50: 14.8 µM
  LC50 (50% net cell kill): 77.6 µM
[24]; read-out: pTGI (converted)
  TGI: 33.9 µM
[25]
  GI50: 28.2 µM
[25]; [28]
  CC50: > 100 µM
[25]; read-out: pTGI (converted)
  TGI: > 100 µM
[26]
  GI50: 0.46 µM
[26]; [28]
  CC50: > 100 µM
[26]; read-out: pTGI (converted)
  TGI: 87.1 µM
[27]
  GI50: 6.61 µM
  LC50: > 100 µM
[27]; read-out: pTGI (converted)
  TGI: > 100 µM
